B1: tRNA (parent)
chain: GUUCCGUUGGCGUAAUGGUAACGCGUCUCCCUCCUAAGGAGAAGACUGCGGGUUCGAGUCCCGUACGGAACG

Fewer inactive variants are shown than the library holds.

In the series the parent is B1. The series is described as follows: yeast fitness relative to wild type (ratio to wild type); higher = fitter; tRNA-Arg(CCU), competitive growth, 37 C, YPD. An outline of the steps: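 Changes in genotype frequencies gave Darwinian fitness relative to wild type. Frequencies were read by 100-nucleotide paired-end sequencing of gene amplicons before and after pooled Saccharomyces cerevisiae strains, carrying tRNA-Arg(CCU) gene variants at the native locus, were competed in YPD at 37°C for 24 hours in six replicates. A genotype was kept only with ≥ 100 starting reads, and estimates < 0.5 were set to 0.5.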
With GUUCGGUUGGCGUAAUGGUAACGCGUCUCCCUCCUAAGGAGAAGCCUGCGGGUUCGUGUCCCGUACGGAACG, the yeast fitness was no more than 0.5. For the variant GUUCGGUUGGCGUAAUGGUAACGCGUCUCCCUCCUAAGGAGAAGACUGCGCGUUCGAGUCCCGUCCGGAACG, the yeast fitness is no more than 0.5.

Take GUUCCGUUGGCGUAAUGGUAACGCGUCUCUCUCCUAAGGAGAAGACGGCGGGUUCGAGUCCCGUACGGAACG: the yeast fitness was determined as 0.588. The value for GUUCCGUGGGCGUAAUGGUACCGCGUCUCCCUCCUAAGGAGAAGACUGCGGGUUCCAGUCCCGUACGGAACG was 0.766. GUUCCGUUGGCGUAAUGGUAACGCGUCACCCUCCUAGGGGGAAGACUGCGGGUUCGAGUCCCGUACGGAACG: the yeast fitness was no more than 0.5.

Regarding GUUCCGUUGGCGUAAUGGUAACGCGUCUGCAUCCUAAGGAGAAGACAGCGGGUUCGAGAUCGGUAUGGAACG, the yeast fitness is no more than 0.5.

For the variant GUUCCGUUGGCGUAAUGGUAACGCGUCUCCCUCCUUAGGUGAAGGCUGCGGGUUCGACUCCCGUACGGAACG, the yeast fitness was determined as 0.565. Under GUUUCGUUGGCGUAAUGGUAACGCGUCGCCCUCCUAAGGAGAAGACUGCGGGUUCGAGUCUUGUACGGAACG stands no more than 0.5. As for GUUCCGUUGGCGUAAUGGUAACGUGUCUCCCUCUUAAGGAGAAGACUGCGGGUUCGAGGCCCGUACGGAACG, the yeast fitness is no more than 0.5. As for GCUCCGUUUGCGUAAUGGUCACGCGUCUCCCUCCUAAGGAGAAGACUGCGGGUUCGGGUCCCGUCCGGAACG, the yeast fitness was no more than 0.5. Consider GUUCCGUUGGCGUAAUAGUAACGCGUCUCCCUCCUAAGGAGAAGACUGCCGGUUCGAGUCCCGUACGGAACG, for which the yeast fitness stood at 0.647. Take GUUCCGUUGGCGUAAUGGUAGUGCGUCUCCCUCCUAAGGAGAAGACUGCGGGUUCGGGUCCCGUACGGAACG: the yeast fitness was determined as 0.614. Regarding GUUCCGUUGGCGUAAUGGUCUCGCGUGUCCCUCCUAAGGAGUAGACUGCGGGUUCGAGUCCCGUACGGCACG, the yeast fitness was no more than 0.5. Take GGUCCGUUGGCGUAAUGGUAACGCGUCUCCCUCCUAAGGAGAAGACUGCGAGUUCGACUCCCGUACGGAACG: the yeast fitness turned out to be 0.562.

Turning to GUUCCGUUGGCGUAAUGGUAACGCGACUCCCUCCUAAGGAGAAGACUGCGGGUUCGCGUCCCGUACGGAACG, the yeast fitness came to 0.64.

In the case of GUUCCGUUGGCGUGAUGGUAACGCGUCUCCCUCUUAAGGAGAAGACUGCGGAUUCGAGUCCCGUAUGGAUCG, the yeast fitness is no more than 0.5. In the case of GUUACGUUGGCGUAAUGGUAAGGCGUCUCCCUUCUAAGGUGAAGACUGCGGGUUCGAGACCCGUACGGAACG, the yeast fitness was no more than 0.5. GUUCGGUUGGCGUAAUGCUAACGCGCCACCCUCCUAAGGAGAAGACUGCGGGUUCGAGUCCCGUACGGAACG: the yeast fitness is no more than 0.5. For the variant GUUCUGUUGGCGUAAUGGUAACGCGUCUCCCUCCUAAGGAGAAGACUGCGGGUUCGGGUCCCAUACGGAACG, the yeast fitness was determined as 0.63. Turning to GUUCCGUUAGCGUAAUGGUAACGCGUCUCCCUCCUACGGAGAAGACUGCGGGUUCGAGUCCGGUACGGAACG, the yeast fitness is no more than 0.5. Under GUUCCGAUGGCGUAAUGGUACCGCGUCUCCGUCCUAAGGAGAAGACUGCGGGUUCGAGUCCCGUACGGAACG stands no more than 0.5; under GUUCCGUUGGCGUUAUGGAAACGCGUCUCCCUCCUAAGGAGAAGACUGCGGGUUCGAGUCCCGUACGGAACG, 0.709; under GUUCCGUUGGCGCAAUGGUAACGCGUCUCCCUCCUAAGGAGAAGACUGCGGCAUGGAGUCCCGUACGGUACG, no more than 0.5. In the case of GUUCCGUUGGCGUAAUGGUAACGCGUCUCCCGCCUAAGGAGAAGACUGCGGGUUCGAGUCCCGUACGGCACG, the yeast fitness worked out at 0.848. As to GUUCCGUGGCCGUAAUGGUGACGCGUCUCCCUCCUAAGGAGAAGACUGCGGGUUCGAGUCCCGUACGGAACG, the yeast fitness is no more than 0.5.

With GUUCCGUUGGCGUAAUGGUAACGCGUCUCCCUCGUAAGGAGAAGGCUGCGGGUUCGAGUCCCGUACGGAACG, the yeast fitness worked out at 0.657. With GUUCCGUUGGCGUAAUGGUAAGGCGUCUCCCUCCUAAGGAGAAGACUGCGGGUUGGAGUCCCCUACGGAACG, the yeast fitness came to 0.572. Under GUUCAGUUGGCGUAAUGGUAACGCGUCUCCCUCCUAAGGAGAAGACUGCGGGUUGGAGUCCCGUACGGAACG stands 0.618; under GUGCCGUUGGCGUAAUGGUAACGCGUCUCCAUCCUAAGGAGAAGACUGCAGGUUCGAGUCCCGUACAGAACG, no more than 0.5; under GUUCCGUUGCCGUAAUGGUAACGCGUCUCCCUCCUAAGGAGUAGACUGCGGGUUCGAGUCUUGUACGGAACG, no more than 0.5.

For GUUCCGUUGGCGUAAUGGUAACGCGUCUCCCUCCUAAAGAGAAGACUGCGGGUUGGAGUCCCGUACGGAACG, the yeast fitness came to 0.564. Take GUUCCGUUGGCGUAAUGGUAACGCGUCUCCCUCCUACGGAGGAAACUGCGGGUUCGAGUCCCGUACAGAACG: the yeast fitness is no more than 0.5. Consider GUUCCGUUGGCCUAAUGGUAACGCGUCACCCUCCUAAGGAGAAGACUGCAGGUUCGAGUCCCGUACGGAACG, for which the yeast fitness worked out at 0.606. The value for GUUCCGUUGGCGUAAUGGCAACGCGUCUCCCGGCUAAGGAGAAGACUGCGGGUUCGAGUCCCGUACGGAACG was no more than 0.5. For the variant GUUACGUUGGCGUAAUGGUCACGCGUCUCCCUCAUAAGCAGAUGACUGCGGGUUCGAGUCCCGUACGGAACG, the yeast fitness came to 0.512. The value for GUUCCGUUGGCGUAAUGGUAACGCGUACGCCUCCUAAGGAGAAGACUGCGGGUUCGAGUCCCGUUCGGAACG was no more than 0.5. For the variant GUUCCGUCGGCGUAAUGGUAACGCGUCUCCCUCCUAAGGGGAAGACUGCGGGUUUGAGUCCCGUCCGGAACG, the yeast fitness is no more than 0.5.

The values above are taken from the RNAGym collection of RNA variant scans (doi:10.1126/science.aae0568).
